ChEMBL document CHEMBL4043282, “Discovery of the First Potent, Selective, and Orally Bioavailable Signal Peptide Peptidase-Like 2a (SPPL2a) Inhibitor Displaying Pronounced Immunomodulatory Effects In Vivo” (J Med Chem, 2018)
pIC50: −log10 of the molar value. In brackets after ≈: the same amount, converted by molar mass. Activity calls are given as the source filed them. The rule behind the calls is not given here.

Assays:
[1] = Inhibition of human gamma-secretase expressed in HEK293 cells using Notch1-VP16-Gal4 as substrate after 24 hrs by Bright-Glo luciferase reporter gene assay; type: cell-based; conditions: HEK293, 24 h
Method in brief: (§1)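 HEK293 cells transiently transfected with human SPPL2a, VP16-TNFα(aa1-76)-NTF substrate and Gal4-luciferase reporter (SPPL2a), or human Notch1-VP16-Gal4 plus Gal4-luciferase reporter relying on endogenous γ-secretase.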

[2] = target: T1, Signal peptide peptidase-like 2A (Homo sapiens, UniProt Q8TCT8); experiment: Inhibition of human SPPL2a expressed in HEK293 cells using GAL4-VP16 fusedTNFalpha (1 to 76)-NTF as substrate after 24 hrs by Bright-Glo luciferase reporter gene assay; type: cell-based; method in brief: as §1
T1 sequence (Q8TCT8 whole entry): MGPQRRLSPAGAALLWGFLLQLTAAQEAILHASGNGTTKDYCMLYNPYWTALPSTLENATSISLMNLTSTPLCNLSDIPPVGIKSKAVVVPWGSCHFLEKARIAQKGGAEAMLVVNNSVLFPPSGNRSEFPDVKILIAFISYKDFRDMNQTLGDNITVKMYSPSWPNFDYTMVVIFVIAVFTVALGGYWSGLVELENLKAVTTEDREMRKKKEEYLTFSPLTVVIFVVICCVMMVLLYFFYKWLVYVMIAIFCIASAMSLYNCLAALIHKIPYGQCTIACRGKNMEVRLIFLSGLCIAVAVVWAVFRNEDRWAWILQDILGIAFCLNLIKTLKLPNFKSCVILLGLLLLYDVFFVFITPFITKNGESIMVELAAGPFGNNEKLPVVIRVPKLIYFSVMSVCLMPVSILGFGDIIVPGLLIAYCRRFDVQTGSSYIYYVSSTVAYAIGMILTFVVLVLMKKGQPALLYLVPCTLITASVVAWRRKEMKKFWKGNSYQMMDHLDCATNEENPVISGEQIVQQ

[3] = Selectivity ratio of IC50 for human gamma-secretase expressed in HEK293 cells to IC50 for human SPPL2a expressed in HEK293 cells
Method in brief: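 HEK293 transiently transfected: SPPL2a arm with human SPPL2a, VP16-TNFα(aa1-76)-NTF and Gal4-luciferase; γ-secretase arm with human Notch1-VP16-Gal4 plus reporter (endogenous γ-secretase). Compound added 3 h after plating, 10 μM–0.3 nM final, triplicate, 24 h at 37 °C; luminescence read. IC50 from concentration vs normalised luminescence; ratio of the two IC50s.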

[4] = Octanol-buffer partition coefficient, log P of the compound by LC/MS/MS based shake flask method; type: physicochemical
Rattus norvegicus [5] = experiment: Dose normalized AUC in Sprague-Dawley rat at 3 mg/kg, po by LC/MS/MS analysis; type: ADME, organism-based; conditions: in vivo
Method in brief: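 Female Sprague−Dawley rats catheterized (femoral artery/vein); cassette oral dosing 3 mg/kg per compound as aqueous Tween 80/CMC-Na suspension (0.5/0.5/99), 48 h after iv dose; arterial blood sampled over time into EDTA tubes; LC-MS/MS with QC acceptance 70−130%; noncompartmental PK.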

[6] = Oral bioavailability in Sprague-Dawley rat at 1 mg/kg by LC/MS/MS analysis; type: ADME, organism-based; conditions: in vivo
[7] = Equilibrium solubility of the compound at pH 6.8 after 24 hrs by saturation shake flask based UV-HPLC method; type: physicochemical; conditions: buffer
[8] = target: T2, Signal peptide peptidase-like 2A (Mus musculus, UniProt Q9JJF9); experiment: Inhibition of mouse SPPL2a in A20 cells assessed as CD74/p8 accumulation by flow cytometry; type: cell-based
T2 sequence (Q9JJF9 whole entry): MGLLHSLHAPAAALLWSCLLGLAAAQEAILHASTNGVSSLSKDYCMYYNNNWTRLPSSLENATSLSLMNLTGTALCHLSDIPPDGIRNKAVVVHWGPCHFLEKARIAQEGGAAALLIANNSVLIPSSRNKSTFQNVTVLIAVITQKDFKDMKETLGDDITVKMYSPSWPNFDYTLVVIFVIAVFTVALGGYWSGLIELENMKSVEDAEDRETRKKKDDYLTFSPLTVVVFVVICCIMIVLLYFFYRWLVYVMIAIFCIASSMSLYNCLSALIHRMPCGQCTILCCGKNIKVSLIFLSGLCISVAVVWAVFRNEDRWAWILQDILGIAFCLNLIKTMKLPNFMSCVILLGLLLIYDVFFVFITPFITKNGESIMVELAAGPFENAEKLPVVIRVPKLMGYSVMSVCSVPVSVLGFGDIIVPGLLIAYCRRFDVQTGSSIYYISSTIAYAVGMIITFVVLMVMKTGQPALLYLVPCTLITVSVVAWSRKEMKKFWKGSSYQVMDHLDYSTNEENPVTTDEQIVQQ

[9] = Clearance in Sprague-Dawley rat at 1 mg/kg, iv by LC/MS/MS analysis; type: ADME, organism-based; conditions: in vivo
Method in brief: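 Female Sprague−Dawley rats with femoral artery and vein catheters implanted 96−120 h beforehand; cassette dosing iv 1 mg/kg per compound in NMP/PEG200 (30:70); arterial blood into EDTA tubes at several times, frozen; LC-MS/MS vs standard curve with QCs within 70−130%; noncompartmental analysis.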

[10] = Clearance in Balb/c mouse at 5 mg/kg, iv by LC/MS/MS analysis; type: ADME, organism-based; conditions: in vivo
[11] = target: T2, Signal peptide peptidase-like 2A; experiment: Inhibition of SPPL2a in mouse whole blood assessed as increase in CD74/p8 accumulation after 5.5 hrs by Western bot method
Method in brief: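 Mouse whole blood (200 μL) with compound from 20× stock, 0.5% DMSO final, 5.5 h at 37 °C, 5% CO2 with rotation. RBC lysis, washes, lysis in Tris pH 6.8/Triton/deoxycholate buffer; Western blot with rat anti-mouse CD74 (In-1); p8 band intensity normalized to CD74 full-length/β-actin for dose response.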

Rattus norvegicus [12] = experiment: Dose normalized AUC in Wistar rat at 10 mg/kg, po bid by LC/MS/MS analysis; type: ADME, organism-based; conditions: in vivo
Mus musculus [13] = experiment: In vivo inhibition of mouse gamma-secretase assessed as effect on Hes1 mRNA level in jejunum at 100 mg/kg, po administered as single dose by RT-PCR method; type: organism-based
Method in brief: (§2)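 Thymus and jejunum excised into RNALater, 4 °C overnight, washed, frozen at −80 °C; total RNA from 10 mg tissue by MagNA Pure LC; Hes1 measured by TaqMan real-time PCR; significance by two-tailed heteroscedastic Student's t-test.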

Mus musculus [14] = experiment: In vivo inhibition of SPPL2a in mouse assessed as increase in CD74/p8 accumulation in splenocytes at 100 mg/kg, po administered as single dose measured after 4 hrs by Western blot method; type: functional, organism-based
Mus musculus [15] = experiment: In vivo inhibition of SPPL2a in mouse assessed as increase in CD74/p8 accumulation in splenocytes at 10 to 100 mg/kg, po administered as single dose measured after 4 hrs by Western blot method; type: functional, organism-based
[16] = Inhibition of human SPP expressed in human U2OS cells using EGFP-labeled EnvSigSeq-SEAP as substrate after 24 hrs by Hoechst staining based high content imaging assay; type: cell-based
Method in brief: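 Stable U-2 OS lines expressing human SPPL2a, SPPL2b or SPP constitutively (mouse SPPL2a line analogous, mouse TNFα(aa1-77)-NTF-EGFP-NLS) with doxycycline-inducible EGFP substrate. 3000 cells/well, 3−4 h, then 11-point inhibitor 100 μM to 1 nM, 0.9% DMSO, 5 μg/mL doxycycline, 24 h 37 °C. PFA fixed, Hoechst nuclei; nuclear minus cytoplasmic EGFP intensity; inhibition vs 0.5 μM reference and DMSO; IC50 by nonlinear regression.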

Mus musculus [17] = experiment: In vivo inhibition of mouse gamma-secretase assessed as effect on Hes1 mRNA level in thymus at 100 mg/kg, po administered as single dose by RT-PCR method; type: organism-based; method in brief: as §2

CC(C)C[C@H](NC(=O)OCc1ccccc1)C(=O)N[C@@H](CC(C)C)C(=O)NCC(=O)CNC(=O)[C@H](CC(C)C)NC(=O)[C@H](CC(C)C)NC(=O)OCc1ccccc1
pIC50 [1]: < 5.00 | pIC50 [2]: 8.22 | Ratio IC50 [3]: >1666

Cc1ncc(F)cc1NC(=O)C[C@@H](C)C(=O)N[C@@H]1C(=O)N2CCCN2Cc2ccccc21
logP [4]: 1.7 | AUC/dose (Rattus norvegicus [5]): 157 nM·h | bioavailability [6]: 100% | solubility thermodynamic at 24 h [7]: > 1000 µM | pIC50 [8]: 7.01 | clearance [9]: 34 mL/min/kg | clearance [10]: 32 mL/min/kg | pIC50 [11]: 7.30 | pIC50 [1]: 5.09 | pIC50 [2]: 7.36

C[C@H](CC(=O)Nc1cc(F)cc(F)c1)C(=O)N[C@@H]1C(=O)N2CCCN2Cc2ccccc21
pIC50 [1]: 7.77 | pIC50 [2]: 8.30 | Ratio IC50 [3]: 3

Cc1ncc(F)cc1NC(=O)C[C@@H](C)C(=O)N[C@@H]1C(=O)N2CCCN2C(=O)c2ccccc21
logP [4]: 0.9 | pIC50 [1]: < 5.00

Cc1ncc(F)cc1NC(=O)C[C@@H](C)C(=O)N[C@@H]1C(=O)N2CCCN2Cc2c(F)cccc21
logP [4]: 2.1 | AUC/dose (Rattus norvegicus [5]): 1522 nM·h | bioavailability [6]: 54% | solubility thermodynamic at 24 h [7]: 257 µM (≈ 118 µg/mL) | pIC50 [8]: 6.92 | clearance [9]: 15 mL/min/kg | pIC50 [1]: 5.11 | pIC50 [2]: 7.12

C[C@H](NC(=O)[C@@H](O)c1cc(F)cc(F)c1)C(=O)N[C@@H]1C(=O)N(C)c2ccccc2-c2ccccc21
AUC/dose (Rattus norvegicus [12]): 63 nM·h | Activity (Mus musculus [13]): Toxic | Activity (Mus musculus [14]): Active | Activity (Mus musculus [15]): Active | pIC50 [1]: > 9.52 | pIC50 [2]: 8.00 | Ratio IC50 [3]: <1 | pIC50 [16]: 7.30 | Activity (Mus musculus [17]): Toxic

Cc1ncccc1NC(=O)C[C@@H](C)C(=O)N[C@@H]1C(=O)N2CCCN2Cc2ccccc21
solubility thermodynamic at 24 h [7]: > 1000 µM | pIC50 [1]: < 5.00 | pIC50 [2]: 5.99

Cc1ncc(F)cc1NC(=O)C[C@H](C(=O)N[C@@H]1C(=O)N2CCCN2C(=O)c2ccccc21)C1CC1
logP [4]: 1.6 | pIC50 [8]: 6.30 | pIC50 [1]: < 5.00

Cc1ccc(NC(=O)C[C@@H](C)C(=O)N[C@@H]2C(=O)N3CCCN3Cc3ccccc32)cc1
pIC50 [1]: 7.57

C[C@H](CC(=O)Nc1ccccc1C(F)(F)F)C(=O)N[C@@H]1C(=O)N2CCCN2Cc2ccccc21
pIC50 [1]: < 5.00 | pIC50 [2]: 5.55 | Ratio IC50 [3]: >3

Cc1cccc(NC(=O)C[C@@H](C)C(=O)N[C@@H]2C(=O)N3CCCN3Cc3ccccc32)c1
pIC50 [1]: 6.21 | pIC50 [2]: 7.15 | Ratio IC50 [3]: 9
